Screening results deposited in PubChem by several laboratories.
SF-1 act: activates the human nuclear receptor SF-1. CHO-K1 Gal4-SF-1 LBD luciferase reporter; % increase over DMSO SF-1-specific signal. activation, % at 10 µM. 65,000 tested, 1.9% active. AID 522;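 active = activation above the mean activation of all tested compounds plus 3 SD, cut at about 50% in these data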
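Test system: transient Gal4-SF-1 LBD reporter, CHO-K1; Amount: 4,000 CHO-K1 cells per well; Doses: 10 µM only; Timing: compound exposure 20 h at 37 °C; Signal: luciferase light emission; Read-out basis: percent activation relative to DMSO median and mock-transfected background; Control set: DMSO negative control and −SF1 background wells; Replicates: one test per compound.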
MT1-MMP txn act: activates MT1-MMP transcription | HT1080 MT1-MMP promoter luciferase reporter, luminescence, overnight; stronger effect = higher value | activation factor at 10 µM | 86,000 tested, 0.16% active;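 active = activation factor of at least 2 for MT1-MMP transcription at 10 µM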
WNV protease inh: inhibitors of West Nile virus NS2B-NS3 protease; P06935; WNV NS2B-NS3 protease, fluorogenic substrate Ex360/Em465; stronger effect = lower value; z-score (test concentration not listed); 65,000 tested, 0.18% active; in the data active = z-score below about -3
RORa activator: activators of human nuclear receptor RORA | P35398 | CHO-K1 Gal4-RORA LBD luciferase reporter, luminescence; percent increase over mock-subtracted basal signal | activation, % at 10 µM | 65,000 tested, 1.5% active;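 active = activation above the mean of all tested compounds plus 3 SD, cut at about 49% in these data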
Target sequence (P35398 whole entry, looked up, the tested form may be a part): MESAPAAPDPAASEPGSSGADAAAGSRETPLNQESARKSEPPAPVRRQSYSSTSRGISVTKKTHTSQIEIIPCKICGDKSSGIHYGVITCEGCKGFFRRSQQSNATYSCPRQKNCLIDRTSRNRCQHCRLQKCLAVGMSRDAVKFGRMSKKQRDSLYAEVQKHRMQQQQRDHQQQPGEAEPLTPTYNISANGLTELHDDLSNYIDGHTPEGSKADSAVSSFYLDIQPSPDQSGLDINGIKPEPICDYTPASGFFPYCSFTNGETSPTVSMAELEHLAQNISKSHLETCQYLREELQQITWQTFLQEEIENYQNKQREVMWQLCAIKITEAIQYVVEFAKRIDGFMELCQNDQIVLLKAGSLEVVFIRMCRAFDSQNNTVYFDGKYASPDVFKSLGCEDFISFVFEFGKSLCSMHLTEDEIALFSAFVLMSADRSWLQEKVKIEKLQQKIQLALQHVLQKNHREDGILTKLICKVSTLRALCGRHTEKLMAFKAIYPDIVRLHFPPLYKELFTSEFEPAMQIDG
MMP13 inh: blocks human MMP13 activity; P45452; MMP-13 fTHP FRET cleavage, Mca fluorescence; inhibition, % at 4 µM; 65,000 tested, 0.07% active;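 active = inhibition above the mean of compound-free control plate wells plus 3 SD, cut at about 14% in these data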
Numbers stand for hits; . = inactive; / = no result shown. An excerpt weighted towards active compounds, which were near 2.3% of everything screened.

SMILES	SF-1 act	MT1-MMP txn act	WNV protease inh	RORa activator	MMP13 inh
CSc1nc(C)cc(Oc2ccc(OCCOc3ccccc3)nn2)n1	/	.	/	/	/
COC(=O)Cc1cc(=O)n(-c2nc3ccccc3[nH]2)[nH]1	.	.	.	.	57.4
Cn1ccnc1SCC(=O)Nc1ccc(Oc2ccccc2)cc1	.	.	.	60	.
CCOC(=O)N1CCC(NC(=O)c2ccc3c(c2)sc2nc(-c4cccc(OC)c4)cn23)CC1	.	.	.	.	.
CC(=O)c1sc(NC(=O)c2ccco2)nc1-c1ccccc1	70.2	.	.	.	.
CCCn1c(C)cc(C(=O)CN2C(=O)c3ccccc3C2=O)c1C	65.1	.	.	54.8	.
COc1ccc(OCc2nn3c(-c4ccco4)nnc3s2)cc1	.	.	.	.	.
O=C(Nc1ccc(-c2nnc(-c3ccccc3)o2)cc1)C(F)(F)F	.	.	.	.	.
Cc1cc(N2CCC(C(=O)NC3CCCCC3)CC2)nc(-c2ccccc2)n1	.	.	-4.82	.	.
O=C(NCCCn1ccnc1)Nc1cccc2ccccc12	/	2.1	/	/	/
OC(CNCCCN1CCCCC1)COc1ccccc1 (stereo unspecified)	.	.	-5.96	.	.
N#CCN1CCN(CC(=O)Nc2cccc3ccccc23)CC1	/	.	/	/	/
O=C1NC(c2ccc3c(c2)OCO3)Nc2ccccc21 (stereo unspecified)	71.9	.	.	62.9	.
Cc1nn(-c2ccccc2)c2sc(C(=O)N3CCOCC3)cc12	94.2	.	.	57.8	.
CCOC(=O)N1CCC(N2Cc3cccc(C(=O)Nc4ccc(OC)c(OC)c4)c3C2=O)CC1	54	.	.	.	.
O=C(Nc1ccc(Br)cn1)c1ccc2nccnc2c1	69.1	.	.	.	.
Cc1c(NC(=O)C23CC4CC(CC(C)(C4)C2)C3)c(=O)n(-c2ccccc2)n1C	.	2	.	.	.
CCC(=O)N/C(N)=N/c1nc(C)c2cc(OC)ccc2n1	.	.	.	69	.
Cn1c(CCNC(=O)c2ccco2)nc2cc(NS(=O)(=O)c3ccc(Cl)cc3)ccc21	.	.	.	.	.
Cc1ccc(-n2c(C)cc(C(=O)COC(=O)c3c(C)noc3C)c2C)cc1	78.8	.	.	.	.
CCc1cccc2c(C#N)cn(CC(=O)NCc3ccco3)c12	.	.	-3.9	.	.
COc1ccc(-c2noc(Cc3cccs3)n2)cc1	.	.	.	56.9	.
CCOC(=O)C1CCN(S(=O)(=O)c2ccc(C(=O)OC)cc2)CC1	.	.	-5.5	.	.
COc1ccc(NC(=O)c2cc(C3CC3)on2)c(OC)c1	56	.	.	.	.
Nc1nc(Nc2ccccc2Br)nc(C(F)(F)F)n1	.	.	.	.	.
SMILES	SF-1 act	MT1-MMP txn act	WNV protease inh	RORa activator	MMP13 inh
O=C(Nc1nc2c(s1)CCCC2)Oc1ccccc1	.	.	.	.	.
CC(=O)C1C(c2ccc(F)c(F)c2)NC(=O)NC1(O)C(F)(F)F (stereo unspecified)	.	.	.	.	.
CCCCCn1c(CN2CCN(c3cc(Cl)ccc3C)CC2)nc2c1c(=O)[nH]c(=O)n2C	.	.	.	.	.
COC(=O)c1sc(NC(=O)c2ccco2)nc1C	50.1	.	.	.	.
O=C(NCCCn1ccnc1)NC(C(F)(F)F)C(F)(F)F	.	.	.	.	.
CCCCCCN=CC1=C(O)C(C(=O)OC)C(C)(C)CC1=O (stereo unspecified)	/	/	.	/	/
Nc1cc(OC(=O)c2cccs2)nn1S(=O)(=O)c1ccc(F)cc1	.	.	-5.26	.	.
Cc1nn(-c2ccccc2)c(OC(=O)c2cccs2)c1S(=O)(=O)c1ccccc1	.	.	.	.	.
CCOC(=O)CSc1nc2cc(OCC)ccc2cc1C#N	.	.	.	53.3	.
CC1=C(C(=O)OCc2ccccc2)C(c2ccccc2OC(=O)c2ccc(I)cc2)NC(=O)N1CCCC(=O)O (stereo unspecified)	/	.	/	/	/
Cc1cc(N2CCCCC2)n2ncc(-c3ccccc3)c2n1	.	.	.	.	.
Cc1cnc(NC(=O)COc2ccccc2)s1	82.0	.	.	54.4	.
Cc1ccc2cc(C(c3nnnn3C(C)(C)C)N3CCCC3)c(=O)[nH]c2c1C (stereo unspecified)	.	.	.	.	.
CCN1C(=O)/C(=C2/C=CC=CN2C)SC1=S	.	.	.	.	20
COC(=O)c1ccc(C(=O)OC)c(NC(=O)CSc2cccc[n+]2[O-])c1	/	.	/	/	/
COc1ccc(-c2noc(Cc3ccccc3OC)n2)cc1	.	.	.	.	.
CCOc1ccc(NC(=O)CSc2nccn2C)cc1	.	.	.	.	.
FC(F)(F)c1ccc(C2[C@H]3CN(Cc4cccnc4)[C@H](c4ccccc4)C34CC2(c2ccccc2)C4)cc1 (stereo partly specified)	/	.	/	/	/
c1ccc(COc2ccc(OCCn3cncn3)cc2)cc1	55	.	.	.	.
O=C(NCCSCc1ccco1)Nc1cccc(Cl)c1	.	.	.	.	.
CCOC(=O)c1[nH]c2ccc(OC)cc2c1C	59	.	.	.	.
Cc1nc2sc(-c3ccccc3)cc2c(=O)n1-n1cccc1	88.6	.	.	.	.
Cc1ccc(N(CC(=O)N2CCN(C3CCCCC3)CC2)S(=O)(=O)c2cccnc2)cc1	.	.	.	.	.
O=C(NCCSCc1ccco1)Nc1ccc(Cl)cc1	65.0	.	.	.	.
C=CCn1c(SCc2c(F)cccc2Cl)nnc1-c1ccco1	.	.	.	.	.
SMILES	SF-1 act	MT1-MMP txn act	WNV protease inh	RORa activator	MMP13 inh
COc1cc(NC(=O)c2nnn(Cc3ccc(SC)cc3)c2N)cc(OC)c1	.	.	.	.	.
O=C(Nc1ccccc1)c1cc2ccccc2o1	/	.	/	/	/
O=C(c1cc2c(=O)n3ccccc3nc2s1)N1CCOCC1	59.9	.	.	.	.
CCOC(=O)N1CCC(NC(=O)c2ccc3c(c2)sc2nc(-c4ccccc4)cn23)CC1	.	/	.	53.0	.
O=C(CCSc1ccccc1)N1CCOCC1	52	.	.	.	.
COc1cc(C)nc(Oc2ccc(OCCOc3ccc(C)cc3)nn2)n1	.	.	-8.5	.	.
C[C@@H](C(=O)Nc1ccc2ccccc2c1)[C@@H]1C[C@@]1(C)[C@@H](NC(=O)Oc1ccc(F)cc1)c1ccccc1	/	.	/	/	/
COc1cccc(CSc2nc3sc(C)c(C)c3c(=O)n2Cc2ccco2)c1	.	.	.	.	.
Cc1cc2nc(C)n(CCCNC(=O)Nc3ccc(F)cc3)c2cc1C	/	.	/	/	/
N/C(=N\OC(=O)c1ccco1)c1ccccc1	/	2	/	/	/
CCOC(=O)c1ccccc1NC(=O)c1cccc2c1C(=O)N(C1CCN(C(=O)OCC)CC1)C2	.	.	.	.	.
COc1ccc(NC(=O)c2cc(-c3ccccc3OC)on2)cc1	.	.	.	49	.
NC(=O)CC1NC(=O)c2ccccc21 (stereo unspecified)	.	.	.	.	.
Cn1c(=O)c2sccc2n2c(CCCC(=O)NCc3ccc4c(c3)OCO4)nnc12	.	/	.	.	.
